Results taken from ChEMBL document CHEMBL1155366, “Synthesis of novel ageladine A analogs showing more potent matrix metalloproteinase (MMP)-12 inhibitory activity than the natural product” (Bioorg Med Chem Lett, 2009).

Target: Macrophage metalloelastase (Homo sapiens, UniProt P39900)
Assay: Inhibition of human MMP12 catalytic domain
Method in brief: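 Human MMP-12 catalytic domain (residues 84-255) in 50 mM Tris pH 7.5, 0.05% Brij-35, 10 mM CaCl₂, 1 mM DTNB. Preincubated with inhibitor in DMSO for 20 min at RT. The chromogenic thiopeptolide substrate (1 mM stock) was then added and the mix incubated 30–80 min at 37 °C. Reaction stopped with 0.2 M EDTA (pH 8.0); color read at 405 nm.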

Macrophage metalloelastase, sequence (P39900 whole entry, the tested form may be a part): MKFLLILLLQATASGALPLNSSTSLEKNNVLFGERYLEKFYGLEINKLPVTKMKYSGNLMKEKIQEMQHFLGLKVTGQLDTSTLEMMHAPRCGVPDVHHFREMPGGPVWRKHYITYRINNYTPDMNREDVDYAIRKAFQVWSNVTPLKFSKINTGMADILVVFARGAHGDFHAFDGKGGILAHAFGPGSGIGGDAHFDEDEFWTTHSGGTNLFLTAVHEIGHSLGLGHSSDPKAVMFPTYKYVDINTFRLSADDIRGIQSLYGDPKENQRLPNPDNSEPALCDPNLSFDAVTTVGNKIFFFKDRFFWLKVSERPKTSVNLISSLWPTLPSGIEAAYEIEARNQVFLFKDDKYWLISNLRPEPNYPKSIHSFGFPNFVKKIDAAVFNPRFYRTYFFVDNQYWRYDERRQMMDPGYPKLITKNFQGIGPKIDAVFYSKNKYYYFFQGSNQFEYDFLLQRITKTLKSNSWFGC

Compound	IC50 [µM]
Nc1nc2c(-c3cc(Br)c[nH]3)nccc2[nH]1	> 100
Nc1nc2c(-c3[nH]c(Br)c(CCc4ccccc4C(F)(F)F)c3Br)nccc2[nH]1	> 100
Cc1[nH]c(-c2nccc3[nH]c(N)nc23)cc1Br	> 100
Cc1cc(-c2nccc3[nH]c(N)nc23)[nH]c1Br	> 100
Nc1nc2c(-c3[nH]c(Br)c(CCCc4ccccc4)c3Br)nccc2[nH]1	> 100
Nc1nc2c(-c3cc(Br)c(-c4cccc(-c5ccccc5)c4)[nH]3)nccc2[nH]1	> 100
Nc1nc2c(-c3ccc(Br)[nH]3)nccc2[nH]1	> 100
Nc1nc2c(-c3[nH]c(Br)c(CCc4ccc(C(F)(F)F)cc4)c3Br)nccc2[nH]1	> 100
Nc1nc2c(-c3[nH]c(Br)c(Cc4ccccc4)c3Br)nccc2[nH]1	> 100
Nc1nc2c(-c3cc(Cc4ccccc4)c(Br)[nH]3)nccc2[nH]1	> 100
Nc1nc2c(-c3cc(Br)c(-c4ccc(-c5ccccc5)cc4)[nH]3)nccc2[nH]1	> 100
Cc1[nH]c(-c2nccc3[nH]c(N)nc23)c(Br)c1Br	> 100

Results, then the compound that gave them:

IC50 [µM]	Compound
2.02	Nc1nc2c(-c3cc(Br)c(Cl)[nH]3)nccc2[nH]1
18.7	Nc1nc2c(-c3cc(-c4ccccc4)c(Br)[nH]3)nccc2[nH]1
> 100	Nc1nc2c(-c3cc(Br)c(-c4ccccc4)[nH]3)nccc2[nH]1
> 100	Nc1nc2c(-c3[nH]c(Br)c(Br)c3CCc3ccccc3)nccc2[nH]1
> 100	Nc1nc2c(-c3cc(CCCc4ccccc4)c(Br)[nH]3)nccc2[nH]1
> 100	Nc1nc2c(-c3[nH]c(Br)c(CCc4cccc(C(F)(F)F)c4)c3Br)nccc2[nH]1
5.02	Nc1nc2c(-c3cc(Cl)c(Cl)[nH]3)nccc2[nH]1
2.99	Nc1nc2c(-c3[nH]c(Br)c(CCc4ccccc4)c3Br)nccc2[nH]1
5.02	Cc1c(Br)[nH]c(-c2nccc3[nH]c(N)nc23)c1Br
10.2	Nc1nc2c(-c3cc(CCc4ccccc4)c(Br)[nH]3)nccc2[nH]1
1.24	Nc1nc2c(-c3[nH]c(Br)c(Br)c3Br)nccc2[nH]1
